Measured values reported in ChEMBL document CHEMBL1140733, “Comprehensive study of sansalvamide A derivatives and their structure-activity relationships against drug-resistant colon cancer cell lines” (J Med Chem, 2008).
Peptide text beside a SMILES is read from it.

Experiments:
HCT-15 [1] = experiment: Cytotoxicity against multidrug-resistant human HCT15 cells by thymidine incorporation assay; assay type: functional, cell-based
Outline: (§1)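 Cells (3000/well) were plated in IMDM (HCT-116), RPMI 1640 (HCT-15) or MEM (WS-1), each with L-glutamine, 10% FBS and 0.1% penicillin-streptomycin. Compounds in DMSO (1% in all wells) were added after about 6 h and left for 72 h, with 3H-thymidine pulsed for the last 16 h. Uptake was scintillation-counted against DMSO controls. IC50 came from four-concentration curves, three experiments in quadruplicate.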

HCT-116 [2] = experiment: Cytotoxicity against multidrug-resistant human HCT116 cells by thymidine incorporation assay; assay type: functional, cell-based; outline: as §1
HCT-15 [3] = experiment: Cytotoxicity against multidrug-resistant human HCT15 cells at 1 uM by thymidine incorporation assay; assay type: functional
Outline: (§2)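 HCT-116 cells were grown in IMDM and HCT-15 in RPMI 1640, each with L-glutamine, 10% FBS and penicillin-streptomycin, at 3000 cells/well. Compound was applied at 1 µM in 1% DMSO for 72 h total, with 3H-thymidine added for the final 16 h. Percent growth inhibition versus DMSO controls was scintillation-counted, averaging three wells in each of three assays.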

HCT-116 [4] = experiment: Cytotoxicity against multidrug-resistant human HCT116 cells at 1 uM by thymidine incorporation assay; assay type: functional; outline: as §2
[5] = Cytotoxicity against human WS1 cells by thymidine incorporation assay; assay type: cell-based; outline: as §1
HCT-15 [6] = experiment: Selectivity for multidrug-resistant human HCT15 cells over human WS1 cells; assay type: functional
HCT-116 [7] = experiment: Selectivity for multidrug-resistant human HCT116 cells over human WS1 cells; assay type: functional

Compound | IC50 (HCT-15 [1]) | IC50 (HCT-116 [2]) | inhibition at 1 µM (HCT-15 [3]) | inhibition at 1 µM (HCT-116 [4]) | IC50 [5] | Ratio IC50 (HCT-15 [6]) | Ratio IC50 (HCT-116 [7])
CC(C)C[C@@H]1NC(=O)[C@H](Cc2ccccc2)NC(=O)[C@H](CC(C)C)NC(=O)[C@@H](C(C)C)N(C)C(=O)[C@H](CC2CCCCC2)NC1=O (HELM PEPTIDE1{[Cha].[CC(C)[C@H](C(=O)[*:2])N(C)[*:1]].L.F.L}$PEPTIDE1,PEPTIDE1,1:R1-5:R2$$$V2.0) | 0.8 µM | 2.1 µM | 60% | 48% | 4 µM |  | 
CC(C)C[C@@H]1NC(=O)[C@H](C(C)C)NC(=O)[C@H](CC(C)C)NC(=O)[C@H](CC(C)C)N(C)C(=O)[C@H](Cc2ccccc2)NC1=O (HELM PEPTIDE1{F.[meL].L.V.L}$PEPTIDE1,PEPTIDE1,1:R1-5:R2$$$V2.0) | 4.5 µM | 0.8 µM | 35% | 59% | 200 µM |  | 
CC(C)C[C@@H]1NC(=O)[C@H](Cc2ccccc2)NC(=O)[C@H](CC(C)C)NC(=O)[C@H](C(C)C)NC(=O)[C@H](CC(C)C)NC1=O (HELM PEPTIDE1{F.L.L.V.L}$PEPTIDE1,PEPTIDE1,1:R1-5:R2$$$V2.0) | 46 µM | 25 µM | 10% | 28% | 200 µM |  | 
CC(C)C[C@@H]1NC(=O)[C@H](CC(C)C)NC(=O)[C@@H](Cc2ccc(O)cc2)NC(=O)[C@H](CC(C)C)NC(=O)[C@H](C(C)C)NC1=O (HELM PEPTIDE1{L.L.V.L.[dY]}$PEPTIDE1,PEPTIDE1,1:R1-5:R2$$$V2.0) | 1 µM | 1.5 µM | 47% | 45% | 200 µM |  | 
Nc1ccn([C@@H]2O[C@H](CO)[C@@H](O)C2(F)F)c(=O)n1 [GEMCITABINE] | 11.8 µM | 14.3 µM |  |  | 200 µM |  | 
CC(C)C[C@@H]1NC(=O)[C@H](Cc2ccccc2)NC(=O)[C@H](CC(C)C)NC(=O)[C@@H](C(C)C)NC(=O)[C@H](CC(C)C)NC1=O (HELM PEPTIDE1{F.L.L.[dV].L}$PEPTIDE1,PEPTIDE1,1:R1-5:R2$$$V2.0) | 0.8 µM | 1.3 µM | 48% | 48% | 20 µM |  | 
CC(C)C[C@@H]1NC(=O)[C@H](Cc2ccccc2)NC(=O)[C@@H](Cc2ccccc2)N(C)C(=O)[C@H](C(C)C)NC(=O)[C@H](CC(C)C)NC1=O | 0.7 µM | 0.8 µM | 57% | 59% | 200 µM | >250 | >250
CC(C)C[C@@H]1NC(=O)[C@H](C(C)C)NC(=O)[C@H](CC(C)C)N(C)C(=O)[C@@H](CC(C)C)NC(=O)[C@@H](Cc2ccccc2)NC1=O (HELM PEPTIDE1{[dL].[meL].V.L.[dF]}$PEPTIDE1,PEPTIDE1,1:R1-5:R2$$$V2.0) | 2.2 µM | 0.7 µM | 42% | 64% | 136 µM |  | 
CC(C)C[C@@H]1NC(=O)[C@H](C(C)C)NC(=O)[C@H](CC(C)C)NC(=O)[C@@H](CC(C)C)N(C)C(=O)[C@H](Cc2ccccc2)NC1=O (HELM PEPTIDE1{[CC(C)C[C@H](C(=O)[*:2])N(C)[*:1]].L.V.L.F}$PEPTIDE1,PEPTIDE1,1:R1-5:R2$$$V2.0) | 1.2 µM | 2 µM | 48% | 42% | 200 µM |  | 
